Measurements as given in ChEMBL document CHEMBL3351648, “Synthesis and pharmacological evaluation of 6-aminonicotinic acid analogues as novel GABA(A) receptor agonists” (Eur J Med Chem, 2014).
Values belong to the compound of their own block, whether it stands above or below them.

Key:
[1] = target: GABA-A receptor; anion channel; experiment: Displacement of [3H]muscimol from GABAA receptor in SPRD rat brain synaptic membranes by scintillation counting method; type: cell membranes
Method in brief: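 Rat synaptic membranes were thawed, homogenized in ice-cold 50 mM Tris-HCl pH 7.4, and spun at 48,000g for 10 min at 4 °C, with the wash repeated four times. Incubation was with 5 nM [3H]muscimol (final) and varying test concentrations for 60 min at 0 °C, then GF/C filtration and scintillation counting.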

[2] = target: T1, GABA-A receptor; alpha-1/beta-2/gamma-2 (Homo sapiens, UniProt P14867+P18507+P47870); experiment: (§1) Agonist activity at human GABAAalpha1beta2gamma2S receptor expressed in tsA-201cells by FLIPR membrane potential blue assay; details: read-out: EC50
T1 sequence (P14867 whole entry): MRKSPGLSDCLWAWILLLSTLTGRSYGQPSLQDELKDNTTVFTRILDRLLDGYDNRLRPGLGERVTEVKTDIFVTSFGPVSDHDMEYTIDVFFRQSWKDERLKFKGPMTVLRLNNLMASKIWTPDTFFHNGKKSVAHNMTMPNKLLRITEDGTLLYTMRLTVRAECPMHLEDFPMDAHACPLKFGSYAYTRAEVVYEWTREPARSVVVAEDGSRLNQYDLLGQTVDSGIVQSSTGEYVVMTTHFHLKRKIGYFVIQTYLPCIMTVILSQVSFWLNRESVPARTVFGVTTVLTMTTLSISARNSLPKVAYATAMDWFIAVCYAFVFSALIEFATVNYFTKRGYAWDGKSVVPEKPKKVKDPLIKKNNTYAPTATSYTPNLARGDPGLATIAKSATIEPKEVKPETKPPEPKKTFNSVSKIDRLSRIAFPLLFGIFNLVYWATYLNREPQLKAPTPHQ
T1 sequence (P47870 whole entry): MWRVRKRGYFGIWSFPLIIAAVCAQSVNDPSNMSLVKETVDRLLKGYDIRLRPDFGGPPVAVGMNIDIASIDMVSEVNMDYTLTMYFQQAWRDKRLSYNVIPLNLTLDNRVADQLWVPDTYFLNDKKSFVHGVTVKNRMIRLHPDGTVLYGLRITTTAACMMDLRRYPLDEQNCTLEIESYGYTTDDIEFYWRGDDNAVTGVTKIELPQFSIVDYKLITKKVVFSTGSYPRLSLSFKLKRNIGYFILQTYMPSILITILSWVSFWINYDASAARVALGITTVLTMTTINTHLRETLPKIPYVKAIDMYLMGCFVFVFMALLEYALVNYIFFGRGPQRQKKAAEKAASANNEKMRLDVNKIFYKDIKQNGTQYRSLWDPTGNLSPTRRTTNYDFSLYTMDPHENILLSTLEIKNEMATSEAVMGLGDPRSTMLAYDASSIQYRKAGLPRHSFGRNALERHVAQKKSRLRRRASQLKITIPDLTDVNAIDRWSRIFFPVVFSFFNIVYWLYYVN
T1 sequence (P18507 whole entry): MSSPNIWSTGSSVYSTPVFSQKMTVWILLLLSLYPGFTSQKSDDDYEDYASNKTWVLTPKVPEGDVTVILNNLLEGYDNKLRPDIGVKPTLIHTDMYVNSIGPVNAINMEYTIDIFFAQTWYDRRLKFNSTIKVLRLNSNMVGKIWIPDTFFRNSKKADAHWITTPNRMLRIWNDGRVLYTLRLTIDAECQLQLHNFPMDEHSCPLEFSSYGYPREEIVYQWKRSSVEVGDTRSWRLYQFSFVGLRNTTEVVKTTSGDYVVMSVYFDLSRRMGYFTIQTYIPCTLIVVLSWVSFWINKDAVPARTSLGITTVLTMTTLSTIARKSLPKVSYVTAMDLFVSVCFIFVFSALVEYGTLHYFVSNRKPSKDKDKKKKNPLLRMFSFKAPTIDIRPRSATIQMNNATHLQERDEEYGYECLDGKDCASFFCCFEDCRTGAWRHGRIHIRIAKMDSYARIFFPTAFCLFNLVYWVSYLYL
Method in brief: (§2)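 tsA201 cells (8×10^5 per 6 cm dish) were transfected with α1, α2, α3 or α5 plus β2 and γ2S cDNAs (1:1:3), or with ρ1 alone. Next day cells were replated into poly-D-lysine 96-well plates. After 16–24 h they were washed with Krebs buffer pH 7.4, given membrane-potential dye, held 30 min at 37 °C, and read at 560 nm emission. Concentration-response curves used ΔFU before versus after agonist; duplicates were run ≥3 times.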

[3] = target: T2, GABA-A receptor; alpha-1/beta-2/gamma-2 (Homo sapiens, UniProt P14867+P47870+P18507); experiment: as §1; details: tsa-201; method in brief: as §2
T2 sequence (P14867 whole entry): T1 sequence (P14867 whole entry)
T2 sequence (P47870 whole entry): T1 sequence (P47870 whole entry)
T2 sequence (P18507 whole entry): T1 sequence (P18507 whole entry)

[4] = target: T3, Gamma-aminobutyric acid receptor subunit rho-1 (Homo sapiens, UniProt P24046); experiment: Agonist activity at human GABAA rho1 expressed in tsA-201cells by FLIPR membrane potential blue assay; details: for pEC50: tsa-201; method in brief: as §2
T3 sequence (P24046 whole entry): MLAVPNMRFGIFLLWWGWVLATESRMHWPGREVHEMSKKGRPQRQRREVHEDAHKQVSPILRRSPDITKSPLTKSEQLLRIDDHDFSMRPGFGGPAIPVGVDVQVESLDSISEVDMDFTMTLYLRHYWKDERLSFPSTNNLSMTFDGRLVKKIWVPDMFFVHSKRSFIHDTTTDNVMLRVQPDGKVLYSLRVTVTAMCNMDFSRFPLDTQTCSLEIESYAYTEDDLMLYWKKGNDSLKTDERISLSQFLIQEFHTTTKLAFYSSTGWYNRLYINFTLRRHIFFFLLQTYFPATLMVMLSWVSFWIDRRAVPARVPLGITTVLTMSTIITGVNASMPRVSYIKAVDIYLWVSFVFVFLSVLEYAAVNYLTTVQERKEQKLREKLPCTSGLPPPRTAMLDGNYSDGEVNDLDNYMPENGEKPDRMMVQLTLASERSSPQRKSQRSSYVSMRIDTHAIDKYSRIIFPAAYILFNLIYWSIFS

[5] = Dissociation constant, pKa of the compound by diode array detector method; type: physicochemical
Method in brief: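 pKa was determined by titration in methanol cosolvent at 23–48%, with three titrations per compound. An in-line diode-array detector recorded UV-Vis spectra, and the titration was mapped against the spectra of the protonated and unprotonated species.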

[6] = target: T4, GABA A receptor alpha-2/beta-2/gamma-2 (Homo sapiens, UniProt P18507+P47869+P47870); experiment: Agonist activity at human GABAAalpha2beta2gamma2S receptor expressed in tsA-201cells by FLIPR membrane potential blue assay; method in brief: as §2
T4 sequence (P47870 whole entry): T1 sequence (P47870 whole entry)
T4 sequence (P18507 whole entry): T1 sequence (P18507 whole entry)
T4 sequence (P47869 whole entry): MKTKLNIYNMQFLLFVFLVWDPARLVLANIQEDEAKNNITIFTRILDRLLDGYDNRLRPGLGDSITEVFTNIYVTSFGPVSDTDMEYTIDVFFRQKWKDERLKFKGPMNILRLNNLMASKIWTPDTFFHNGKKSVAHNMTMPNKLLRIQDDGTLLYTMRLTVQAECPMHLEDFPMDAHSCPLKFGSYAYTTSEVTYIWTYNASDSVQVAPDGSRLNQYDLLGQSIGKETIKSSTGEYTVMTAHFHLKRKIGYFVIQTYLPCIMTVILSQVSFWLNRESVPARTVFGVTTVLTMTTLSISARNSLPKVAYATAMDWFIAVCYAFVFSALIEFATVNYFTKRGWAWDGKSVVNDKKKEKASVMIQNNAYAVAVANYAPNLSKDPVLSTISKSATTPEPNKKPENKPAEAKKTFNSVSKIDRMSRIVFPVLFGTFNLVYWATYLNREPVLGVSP

[7] = target: GABA A receptor alpha-2/beta-2/gamma-2 (Homo sapiens) (UniProt P47870+P18507+P47869); experiment: Agonist activity at human GABAAalpha2beta2gamma2S receptor expressed in tsA-201cells by FLIPR membrane potential blue assay relative to GABA
[8] = target: T5, GABA A receptor alpha-3/beta-2/gamma-2 (Homo sapiens, UniProt P18507+P34903+P47870); experiment: Agonist activity at human GABAAalpha3beta2gamma2S receptor expressed in tsA-201cells by FLIPR membrane potential blue assay; method in brief: as §2
T5 sequence (P47870 whole entry): T1 sequence (P47870 whole entry)
T5 sequence (P18507 whole entry): T1 sequence (P18507 whole entry)
T5 sequence (P34903 whole entry): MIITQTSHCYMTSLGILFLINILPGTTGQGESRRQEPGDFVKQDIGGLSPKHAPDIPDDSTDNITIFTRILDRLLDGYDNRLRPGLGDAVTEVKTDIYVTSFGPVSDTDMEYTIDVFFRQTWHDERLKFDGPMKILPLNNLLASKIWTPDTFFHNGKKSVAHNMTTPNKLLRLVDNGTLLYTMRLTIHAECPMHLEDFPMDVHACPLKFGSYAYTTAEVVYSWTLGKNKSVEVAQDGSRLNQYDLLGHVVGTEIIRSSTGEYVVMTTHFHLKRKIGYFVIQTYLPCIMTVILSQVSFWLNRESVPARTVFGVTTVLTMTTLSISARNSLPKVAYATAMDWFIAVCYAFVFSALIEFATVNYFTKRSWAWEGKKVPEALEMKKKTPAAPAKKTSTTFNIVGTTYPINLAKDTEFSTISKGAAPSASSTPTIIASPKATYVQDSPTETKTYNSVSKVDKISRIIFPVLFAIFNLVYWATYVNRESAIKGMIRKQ

[9] = target: GABA A receptor alpha-3/beta-2/gamma-2 (Homo sapiens) (UniProt P47870+P18507+P34903); experiment: Agonist activity at human GABAAalpha3beta2gamma2S receptor expressed in tsA-201cells by FLIPR membrane potential blue assay relative to GABA
[10] = Agonist activity at human GABAAalpha5beta2gamma2S receptor expressed in tsA-201cells by FLIPR membrane potential blue assay; type: cell membranes
tsA-201 = experiment: Agonist activity at human GABAAalpha5beta2gamma2S receptor expressed in tsA-201cells by FLIPR membrane potential blue assay relative to GABA
[11] = target: T3, Gamma-aminobutyric acid receptor subunit rho-1; experiment: Agonist activity at human GABAA rho1 expressed in tsA-201cells by FLIPR membrane potential blue assay relative to GABA

- Ki [1]: 90 µM
Compound: Nc1ccc(CC(=O)O)cn1

- Ki [1]: > 100 µM
Compound: Cc1cc(C(=O)O)cnc1N

- Ki [1]: > 100 µM
Compound: Nc1ccc(C(=O)O)c(Cl)n1

Compound: CCc1cc(N)ncc1C(=O)O
- Ki [1]: 9.3 µM
- EC50 [2]: > 1000 µM
- pEC50 [3]: < 3
- EC50 ([4]; read-out: EC50): > 1000 µM
- pEC50 [4]: < 3

- Ki [1]: > 100 µM
Compound: Nc1ncc(C(=O)O)cc1I

- Ki [1]: 0.044 µM
- EC50 [2]: 2.6 µM
- EC50 ([4]; read-out: EC50): 2.3 µM
- EC50 ([4]; read-out: pEC50 (converted)): 1.23 µM
- pKa [5]: 12.4
- EC50 [6]: 0.82 µM
- Rmax [7]: 101%
- EC50 [8]: 1.1 µM
- Rmax [9]: 93%
- EC50 [10]: 0.092 µM
- pEC50 [10]: 7.04
- Rmax (tsA-201): 100%
- Rmax [11]: 64%
Compound: NC1=NCC(C(=O)O)CC1 (stereo unspecified)

- Ki [1]: > 100 µM
Compound: Nc1cccc(C(=O)O)n1

- Ki [1]: > 100 µM
- pKa [5]: 1.4
Compound: O=C(O)c1cncnc1

- Ki [1]: > 100 µM
Compound: Nc1cc(-c2ccccc2)c(C(=O)O)cn1

- Ki [1]: > 100 µM
Compound: CCc1cc(C(=O)O)cnc1N

- Ki [1]: > 100 µM
Compound: Nc1cccc(CC(=O)O)n1

- Ki [1]: 0.055 µM
- EC50 [2]: 11 µM
- EC50 ([4]; read-out: EC50): 39 µM
- EC50 [6]: 4.5 µM
- Rmax [7]: 95%
- EC50 [8]: 5.6 µM
- Rmax [9]: 91%
- EC50 [10]: 0.78 µM
- pEC50 [10]: 6.1
- Rmax (tsA-201): 101%
- Rmax [11]: 85%
Compound: O=C(O)C1=CCNCC1 [ISOGUVACINE]

- Ki [1]: > 100 µM
Compound: Nc1ncccc1CC(=O)O

Compound: CCc1nc(N)ccc1C(=O)O
- Ki [1]: 2.1 µM
- EC50 [2]: > 1000 µM
- pEC50 [3]: < 3
- EC50 ([4]; read-out: EC50): > 1000 µM
- pEC50 [4]: < 3

Compound: NCc1cc(=O)[nH]o1 [MUSCIMOL]
- Ki [1]: 0.006 µM
